CaV13 ICDI inh: Disruptors of the CACNA1D IQ motif to Ca2+-dependent inactivation inhibitor domain association, primary screening, Förster resonance energy transfer in intact living …; HEK cells, CFP/YFP FRET ICDI-IQ, plate reader, 10 min; percent FRET-ratio fall versus neutral wells; inhibition, % at 12.3 µM; 340,000 tested, 0.098% active; AID 743397;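 active = mean replicate inhibition of at least 30% and at least 1% of replicates passing that level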
Keap1-Nrf2 PPI: inhibitors of human Keap1-Nrf2 protein-protein interaction; Keap1 Kelch-Nrf2 peptide fluorescence polarization, 1536-well; inhibition, % at 9.4 µM; 340,000 tested, 0.15% active; AID 504523; in the data active = inhibition above about 12%;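 note: human Keap1 Kelch domain with fluorescein labeled Nrf2 9mer peptide probe; higher means more block of Keap1 binding to Nrf2 peptide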
LANA DNA inh: blocks KSHV LANA C-terminal domain binding to DNA. MBP-C-LANA/FAM-LBS DNA binding, fluorescence polarization. inhibition, % at 9 µM. 340,000 tested, 0.078% active. AID 504423;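 active = highest replicate inhibition at or above 60% at 9 µM, even if other replicates fall short; inactive = all replicates below 60% inhibition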
CAL PDZ FP-1: blocks peptide binding to the human CAL PDZ domain. purified CAL PDZ, TMR-peptide fluorescence polarization, 1 h. inhibition, % at 24.9 µM. 300,000 tested, 0.92% active;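 active = mean inhibition of at least 30% with at least half of replicates also reaching 30%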
CAL PDZ FP-2: inhibitors of human CAL PDZ peptide binding; Q9HD26; purified CAL PDZ, TMR-peptide fluorescence polarization, 1 h; inhibition, % at 20 µM; 330,000 tested, 0.02% active; AID 504414;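 active = highest replicate inhibition of at least 40%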
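Assay system – tagged CAL PDZ protein CerCALP, purified · Timing – 1 h at RT · Compound – single point, 20 µM · Measured by – fluorescence polarization from S- and P-plane intensities, G-factor corrected · Evaluation – inhibition from polarization loss · Probe or stimulus – TMR reporter peptide T*-PRC34 · Buffer or medium – pH 7.4 phosphate-saline buffer, reducing agent, detergent, IgG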
LANA-H2B inh: blocks KSHV LANA binding to histone H2A/H2B; inhibition, % (concentration not given with the values); 320,000 tested, 0.6% active; AID 2629; Q9QR71; cell-free LANA-H2A/H2B peptide, fluorescence polarization; in the data active = inhibition mostly above about 10%, no sharp cut-off; inactive = mostly below about 6.7%
Large screens that a line does not name were inactive. In the library only some 1.5% were active in any assay of this set; here they are far more common.

Cc1ccc(C)c(-n2c(Cc3cc(=O)[nH]c(=O)[nH]3)nnc2SC(C)C)c1	CaV13 ICDI inh 38.9 (no result: CAL PDZ FP-1)
COCC1CCCCC1OS(N)(=O)=O (centres undefined)	none
CCC(C)(C)NC(=O)C1CCN(c2nc(OC)nc(OC)n2)CC1	CAL PDZ FP-1 34
Cc1cccc(/C=N/NC(=O)c2cc(C3CC3)nc3ccccc23)n1	none
NC(=O)NN=C1CCC(O)CC1CC(=O)O (centres undefined)	none (no result: Keap1-Nrf2 PPI, LANA DNA inh, CAL PDZ FP-1, CAL PDZ FP-2, LANA-H2B inh)
CCc1noc(C)c1C(=O)Nc1ncc(C)s1	CAL PDZ FP-1 35.0
COCc1cc(N2CCNC[C@@H]2C)ccc1N1CCN(Cc2ccccc2)[C@H](C)C1	none (no result: Keap1-Nrf2 PPI, LANA DNA inh, CAL PDZ FP-1, CAL PDZ FP-2, LANA-H2B inh)
CCOC(=O)C1CCN(C(=O)CCn2c(=O)c3cccn3c3cccnc32)CC1	none
COC(=O)[C@]12C[C@H](CC(=O)NCc3cccc(C(F)(F)F)c3)C(=O)N(Cc3ccc4c(c3)OCO4)C1=C[C@H](C(C)(C)C)O[C@@H]2C	none (no result: Keap1-Nrf2 PPI, LANA DNA inh, CAL PDZ FP-1, CAL PDZ FP-2, LANA-H2B inh)
Cc1cccc(/C=N/NC(=O)c2cc(C)nc3ccccc23)n1	CAL PDZ FP-1 150.8
COc1cc(NS(=O)(=O)c2ccc(NC(=S)Nc3ccccc3)cc2)nc(OC)n1	CAL PDZ FP-2 110.8
COc1ccccc1NC(=O)CN1CCCCCC1	CAL PDZ FP-1 47
COC(=O)/C(C#N)=C/c1ccc(-c2ccc(S(N)(=O)=O)cc2)o1	CAL PDZ FP-1 36
COc1ccc(S(=O)(=O)NCCc2ccncc2)cc1	CAL PDZ FP-1 63
CCN1/C(=C/C=C/c2sc3ccccc3[n+]2CC)Sc2ccccc21	none (no result: CaV13 ICDI inh)
C/C(=C\c1ccco1)CN1CCN(Cc2ccc(C)o2)C(CCO)C1 (centres undefined)	none
O=C(Nc1ccc(S(=O)(=O)NCc2ccco2)cc1)c1ccc(F)cc1	none
CCOC(=O)C1CCCN(S(=O)(=O)c2cnc(Cl)c(Br)c2)C1 (centres undefined)	none
Cc1cc(Cl)ccc1OCC(=O)Nc1ccc(CN2CCOCC2)cc1	none (no result: LANA-H2B inh)
Cc1noc(C)c1COC(=O)CCc1nc2ccccc2c(=O)[nH]1	CAL PDZ FP-1 45.1 (no result: CAL PDZ FP-2)
COc1ccccc1C(=O)NCC(=O)OC(C)C(=O)N(C)C1CCCCC1 (centres undefined)	LANA-H2B inh 18.9 (no result: CAL PDZ FP-1)
C=CCOc1cccc(C(=O)N2CCCC(CCC(=O)NCc3ccccc3F)C2)c1 (centres undefined)	CAL PDZ FP-1 74
Cc1ccc2c(c1)-n1c(nc3ccccc3c1=O)C(Cc1ccccc1)NC2=O (centres undefined)	none (no result: Keap1-Nrf2 PPI, LANA DNA inh, CAL PDZ FP-1, CAL PDZ FP-2)
CN(C)S(=O)(=O)c1cccc(NC(=S)N2CCc3ccccc32)c1	none
COc1ccc(C(=O)C[n+]2cccc(Br)c2)cc1	CAL PDZ FP-1 32.0
O=[N+]([O-])c1ccc(N2CCCC2)cc1NC1CC1	CAL PDZ FP-1 35.6
CN1C=CC=C/C1=C1/N=C(c2ccccc2)OC1=O	none
O=C1C=CC2=C3c4cc(O)c(O)cc4CC3(O)COC2=C1O (centres undefined)	LANA DNA inh 107.1 (no result: CaV13 ICDI inh, LANA-H2B inh)
CC(=O)Nc1ccc(N2C(=O)c3cccc4c(O)ccc(c34)C2=O)cc1	none
CSCCC(NC(=O)c1ccco1)C(=O)NCc1ccc(F)cc1 (centres undefined)	none
Cc1ccc(OC(=O)N(C)C[C@H]2OCc3cn(nn3)CCCC(=O)N([C@@H](C)CO)C[C@@H]2C)cc1	none (no result: Keap1-Nrf2 PPI, LANA DNA inh, CAL PDZ FP-1, CAL PDZ FP-2, LANA-H2B inh)
COc1ccc(OC)c(/C=N/Nc2nc(C)cc(=O)[nH]2)c1	none
Cc1csc(SCC(=O)Nc2ccc3[nH]c(=O)[nH]c3c2)n1	CAL PDZ FP-1 105.7
c1coc(-c2nc3c4ccccc4ccn3c2Cc2ccsc2)c1	none (no result: Keap1-Nrf2 PPI, LANA DNA inh, CAL PDZ FP-1, CAL PDZ FP-2, LANA-H2B inh)
COC(=O)c1ccc(C2=NOC(C)(c3sc(-c4ccc(Cl)cc4)nc3C)C2)cc1 (centres undefined)	none
Cn1c(SCC(=O)NNC(=O)c2ccc(Br)cc2)nnc1-c1cccnc1	CAL PDZ FP-1 63

Screens as filed in PubChem.
